Measured values taken from ChEMBL document CHEMBL1125420, “Synthesis and biological activity of novel folic acid analogues: pteroyl-S-alkylhomocysteine sulfoximines” (J Med Chem, 1992).
pIC50: −log10 of the molar value.

What was measured:
L1210 [1] = assay: Compound was tested for release of tritium from 1 uM [5-3H]-dUMP into water at a conc of 0.4 mM enzyme(bovine thymidylate synthase) was added to cell suspension in presence of CH2O; assay type: functional, Mus musculus
Summary of the method: (§1)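 L1210 cells (transplanted, harvested), partially permeabilized with dextran sulfate, at (2–5) × 10^7 cells/mL. Preincubated with cofactor 15 min at 37 °C with 0.2 mM NADPH, 1 mM serine or 7.5 mM CH2O, 2-mercaptoethanol, MgCl2, EDTA, NaF, 80 mM Tris-acetate pH 7.4. Then 1 μM [5-3H]dUMP added for 30 min. Where enzyme added, 0.016 unit per 0.15 mL suspension. Tritium in water given as % of total, background-corrected; two experiments in duplicate.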

L1210 [2] = assay: Compound was tested for release of tritium from 1 uM [5-3H]-dUMP into water at a conc of 0.4 mM enzyme(bovine thymidylate synthase) was added to cell suspension in presence of serine; assay type: functional, Mus musculus; summary of the method: as §1
L1210 [3] = assay: Compound was tested for release of tritium from 1 uM [5-3H]-dUMP into water at a con of 0.4 mM and without addition of bovine thymidylate synthase to cell suspension in absence of CH2O; assay type: functional, Mus musculus; summary of the method: as §1
L1210 [4] = assay: Compound was tested for release of tritium from 1 uM [5-3H]-dUMP into water at a con of 0.4 mM and without addition of bovine thymidylate synthase to cell suspension in absence of serine; assay type: functional, Mus musculus; summary of the method: as §1
L1210 [5] = assay: Inhibitory activity against growth of L1210 leukemia cells in culture at 0.5 mM; assay type: functional; settings: Mus musculus
Summary of the method: (§2)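 Murine L1210 leukemia cells, duplicate cultures, exposed to increasing concentrations alongside folic acid for 48 h at 37 °C in RPMI 1640 with 10% fetal calf serum. Cells counted; IC50 (50% inhibition of control growth) read graphically; percent inhibition also taken at 0.5 mM. Averages of two experiments run in duplicate.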

L1210 [6] = assay: (§3) Inhibitory activity against growth of L1210 leukemia cells in culture; assay type: functional, cell-based; settings: Mus musculus; summary of the method: as §2
L1210 [7] = assay: Compound was tested for release of tritium from 1 uM [5-3H]-dUMP into water at a conc of 0.4 mM, enzyme(bovine thymidylate synthase) was added to cell suspension in presence of serine; assay type: functional, Mus musculus; summary of the method: as §1
L1210 [8] = assay: as §3; assay type: functional, Mus musculus; summary of the method: as §2

Compound	Tritium release (L1210 [1]) [%]	Tritium release (L1210 [2]) [%]	Tritium release (L1210 [3]) [%]	Tritium release (L1210 [4]) [%]	inhibition at 500 µM (L1210 [5]) [%]	pIC50 (L1210 [6])	Tritium release (L1210 [7]) [%]	Inhibition (L1210 [8]) [%]
CS(=O)(=O)CCC(NC(=O)c1ccc(NCc2cnc3nc(N)nc(O)c3n2)cc1)C(=O)O (stereo unspecified)	6.7	7.8	4.6	3.6	78.6	3.41		
CCC[S+](=N)([O-])CCC(NC(=O)c1ccc(NCc2cnc3nc(N)nc(O)c3n2)cc1)C(=O)O (racemic)	7.3	9.2	4.3	4.2	75.2	3.52		
CC[S+](=N)([O-])CCC(NC(=O)c1ccc(NCc2cnc3nc(N)nc(O)c3n2)cc1)C(=O)O (racemic)	6.8	8.3	4.9	4.2	80.2	3.66		
CCCC[S+](=N)([O-])CCC(NC(=O)c1ccc(NCc2cnc3nc(N)nc(O)c3n2)cc1)C(=O)O (racemic)	5.8	7	4.4	4	75.2	3.57		
C[S+](=N)([O-])CCC(NC(=O)c1ccc(NCc2cnc3nc(N)nc(O)c3n2)cc1)C(=O)O (mixture of isomers)	8.3		5	3.9	76.4	3.72	9.5	
Nc1nc(=O)c2nc(CNc3ccc(C(=O)N[C@@H](CCC(=O)O)C(=O)O)cc3)cnc2[nH]1 [FOLIC ACID]	21.8	24.1	20.6	19.1		< 2.00		33.6
